In ChEMBL document CHEMBL1152792, “Synthesis and anticonvulsant activity of amino acid-derived sulfamides” (J Med Chem, 2009):
Calls of active or inactive are those of the source. The rule behind the calls is not given here.

Columns and labels:
Mus musculus [1] = test: Anticonvulsant activity in albino mouse at 30 mg/kg, ip after 0.5 hrs by MES test; format: functional, organism-based; parameters: dose 30 mg/kg
How it was run: (§1)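 NIH Anticonvulsant Drug Development (ADD) program phase I screen in adult male albino mice (18–23 g). Compound given ip in 30% PEG 400 and 10% water at 0.01 mL/g body weight. Seizures were induced electrically (MES) or chemically (PTZ), and animals were tested 0.5 and 4 h after dosing. Result scored as protected/tested animals.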

Mus musculus [2] = test: Anticonvulsant activity in albino mouse at 300 mg/kg, ip after 0.5 hrs by MES test; format: functional, organism-based; parameters: dose 300 mg/kg; how it was run: as §1
Mus musculus [3] = test: Anticonvulsant activity in albino mouse at 30 mg/kg, ip after 4 hrs by MES test; format: functional, organism-based; parameters: dose 30 mg/kg; how it was run: as §1
Mus musculus [4] = test: Anticonvulsant activity in albino mouse at 300 mg/kg, ip after 4 hrs by MES test; format: functional, organism-based; parameters: dose 300 mg/kg; how it was run: as §1
Mus musculus [5] = test: Anticonvulsant activity in albino mouse at 100 mg/kg, ip after 0.5 hrs by PTZ test; format: functional, organism-based; parameters: dose 100 mg/kg; how it was run: as §1
Mus musculus [6] = test: Anticonvulsant activity in albino mouse at 30 mg/kg, ip after 4 hrs by PTZ test; format: functional, organism-based; parameters: dose 30 mg/kg; how it was run: as §1
Mus musculus [7] = test: Anticonvulsant activity in albino mouse at 100 mg/kg, ip after 4 hrs by PTZ test; format: functional, organism-based; parameters: dose 100 mg/kg; how it was run: as §1
Mus musculus [8] = test: Anticonvulsant activity in albino mouse at 300 mg/kg, ip after 4 hrs by PTZ test; format: functional, organism-based; parameters: dose 300 mg/kg; how it was run: as §1
Mus musculus [9] = test: Toxicity in albino mouse at 30 mg/kg, ip after 0.5 hrs by rotarod test; format: organism-based; parameters: dose 30 mg/kg, route intraperitoneal; conditions: in vivo
How it was run: (§2)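 Neurotoxicity was screened by the standardized rotarod test in the ADD phase I protocol. Adult male albino mice (18–23 g) received compound ip in 30% PEG 400 and 10% water at 0.01 mL/g. Animals were tested 0.5 and 4 h post-dose. Result scored as toxic/tested animals.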

Mus musculus [10] = test: Toxicity in albino mouse at 100 mg/kg, ip after 0.5 hrs by rotarod test; format: organism-based; parameters: dose 100 mg/kg, route intraperitoneal; conditions: in vivo; how it was run: as §2
Mus musculus [11] = test: Toxicity in albino mouse at 300 mg/kg, ip after 0.5 hrs by rotarod test; format: organism-based; parameters: dose 300 mg/kg, route intraperitoneal; conditions: in vivo; how it was run: as §2
Mus musculus [12] = test: Toxicity in albino mouse at 30 mg/kg, ip after 4 hrs by rotarod test; format: organism-based; parameters: dose 30 mg/kg, route intraperitoneal; conditions: in vivo; how it was run: as §2
Mus musculus [13] = test: Toxicity in albino mouse at 100 mg/kg, ip after 4 hrs by rotarod test; format: organism-based; parameters: dose 100 mg/kg, route intraperitoneal; conditions: in vivo; how it was run: as §2
Mus musculus [14] = test: Toxicity in albino mouse at 300 mg/kg, ip after 4 hrs by rotarod test; format: organism-based; parameters: dose 300 mg/kg, route intraperitoneal; conditions: in vivo; how it was run: as §2
Mus musculus [15] = test: Anticonvulsant activity in ip dosed albino mouse after 4 hrs by MES test; format: functional
How it was run: (§3)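 Phase II quantitative MES test in adult male albino mice (18–23 g). Compound given ip in 30% PEG 400 and 10% water at 0.01 mL/g. Testing was done at the previously determined time of peak effect. Six mice per dose group; ED50 (dose protecting 50% of animals, μmol/kg) calculated from the dose–response curve.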

Mus musculus [16] = species: Mus musculus; test: Ratio of valproic acid ED50 to compound ED50 in albino mouse after 4 hrs by MES test; format: functional
How it was run: (§4)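 The compound ED50 came from ip dosing in male albino mice (six per dose) at the time of peak effect. The valproate ED50 was taken from earlier literature.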

Mus musculus [17] = test: Anticonvulsant activity in ip dosed albino mouse after 0.5 hrs by MES test; format: functional
Mus musculus [18] = species: Mus musculus; test: Ratio of valproic acid ED50 to compound ED50 in albino mouse after 0.5 hrs by MES test; format: functional
Mus musculus [19] = test: Anticonvulsant activity in ip dosed albino mouse after 0.25 hrs by MES test; format: functional
Mus musculus [20] = test: Anticonvulsant activity in albino mouse at 100 mg/kg, ip after 0.5 hrs by MES test; format: functional, organism-based; parameters: dose 100 mg/kg; how it was run: as §1
Mus musculus [21] = test: Anticonvulsant activity in albino mouse at 100 mg/kg, ip after 4 hrs by MES test; format: functional, organism-based; parameters: dose 100 mg/kg; how it was run: as §1
Mus musculus [22] = test: Anticonvulsant activity in ip dosed albino mouse after 2 hrs by MES test; format: functional; how it was run: as §3
Mus musculus [23] = species: Mus musculus; test: Ratio of valproic acid ED50 to compound ED50 in albino mouse after 2 hrs by MES test; format: functional; how it was run: as §4

Row | Structure (SMILES) | Activity (Mus musculus [3]) | Activity (Mus musculus [5]) | Activity (Mus musculus [6]) | Activity (Mus musculus [7]) | Activity (Mus musculus [9]) | Activity (Mus musculus [10]) | Activity (Mus musculus [11]) | Activity (Mus musculus [12]) | Activity (Mus musculus [13]) | Activity (Mus musculus [14]) | other results
1 | COC(=O)CCNS(=O)(=O)Oc1ccccc1O | inactive | inactive | inactive | inactive | Non-toxic | Non-toxic | Non-toxic | Non-toxic | Non-toxic | Non-toxic | Activity (Mus musculus [1]): inactive; Activity (Mus musculus [2]): inactive; Activity (Mus musculus [4]): inactive; Activity (Mus musculus [8]): inactive; ED50 (Mus musculus [15]): 374 µmol/kg; Ratio ED50 (Mus musculus [16]): 2.7
2 | CCCC(CCC)C(=O)NCC(N)=O [VALROCEMIDE] |  |  |  |  |  |  |  |  |  |  | ED50 (Mus musculus [17]): 755 µmol/kg; Ratio ED50 (Mus musculus [18]): 1.3
3 | CCCC(CCC)C(=O)O [VALPROIC ACID] |  |  |  |  |  |  |  |  |  |  | ED50 (Mus musculus [19]): 1010 µmol/kg
4 | CCCC(CCC)CNS(=O)(=O)NCCC(=O)OC | Active | Active | inactive | inactive | Non-toxic | Non-toxic | Non-toxic | Non-toxic | Non-toxic | Non-toxic | Activity (Mus musculus [20]): inactive; Activity (Mus musculus [21]): inactive; ED50 (Mus musculus [22]): 79 µmol/kg; Ratio ED50 (Mus musculus [23]): 12.8
